Where “and” joins values, the source holds several entries; their conditions need not be identical. Equal entries are not always repeated.
Columns and labels:
[1] = molecular target: Wild type (wt) human Glu^1-Pg (plasminogen) (human); test: SPR
[2] = molecular target: Glu^1-Pg activation by SK (Homo sapiens, UniProt P00747); test: SK-mediated; assay type: biochemical, human Glu^1-Pg; SK from Streptococcus equisimilis
[3] = Sedimentation equilibrium / self-association; assay type: physicochemical; details: PAM 22 μM, 20 °C, representative scan at 15,000 rpm
Method in brief: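 Test protein at 22 μM final in 10 mM HEPES/100 mM NaCl, pH 7.4, at 20 °C. Centrifuged at 10,000 and 15,000 rpm. Apparent molecular weight came from a global fit of three scans at both speeds. Radius vs absorbance was simulated for the purely monomeric protein.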

[4] = molecular target: T1, Glu^1-Pg activation by uPA (Homo sapiens, UniProt P00747); test: uPA-catalyzed Pg activation, chromogenic substrate S-2251; assay type: biochemical; details: 1 mM 6-AHA
[5] = tested on: Glu^1-Pg; details: saturating amounts of 6-AHA, Cl^−-containing buffer; ref [14],[19],[20]; cited from earlier work
[6] = molecular target: T1, Glu^1-Pg activation by uPA; details: 6-AHA, acetate buffer; ref [34]; cited from earlier work

T1 sequence (P00747 20-810 limits assumed): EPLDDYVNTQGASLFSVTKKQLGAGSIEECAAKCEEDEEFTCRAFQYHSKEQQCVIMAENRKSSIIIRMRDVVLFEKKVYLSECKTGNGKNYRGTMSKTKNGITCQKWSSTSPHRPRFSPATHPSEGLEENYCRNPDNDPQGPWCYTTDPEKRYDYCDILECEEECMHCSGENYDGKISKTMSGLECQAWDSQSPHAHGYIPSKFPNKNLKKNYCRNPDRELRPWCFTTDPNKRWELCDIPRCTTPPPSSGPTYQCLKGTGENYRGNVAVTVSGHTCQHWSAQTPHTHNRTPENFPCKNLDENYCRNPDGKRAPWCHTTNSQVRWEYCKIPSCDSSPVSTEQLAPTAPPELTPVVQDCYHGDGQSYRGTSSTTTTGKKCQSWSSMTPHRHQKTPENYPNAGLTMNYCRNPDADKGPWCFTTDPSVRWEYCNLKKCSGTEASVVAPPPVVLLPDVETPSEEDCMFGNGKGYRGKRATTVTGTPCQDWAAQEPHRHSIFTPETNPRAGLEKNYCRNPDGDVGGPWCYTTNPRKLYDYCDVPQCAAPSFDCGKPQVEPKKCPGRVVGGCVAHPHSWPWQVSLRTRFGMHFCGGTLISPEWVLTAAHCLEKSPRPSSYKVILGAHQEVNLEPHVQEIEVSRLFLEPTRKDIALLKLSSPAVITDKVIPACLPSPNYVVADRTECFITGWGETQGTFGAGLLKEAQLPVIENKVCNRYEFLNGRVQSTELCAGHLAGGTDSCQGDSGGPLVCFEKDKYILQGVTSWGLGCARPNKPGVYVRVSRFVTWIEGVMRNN

Row | Molecule | Kd [1] | koff [1] [s⁻¹] | kon [1] [M⁻¹ s⁻¹] | other results
1 | K^98A/R^101A/H^102A/E^104A/K^111A PAM (KRHEK-PAM) (from UniProt P49054 30-384) (natural protein) | 50 nM | 0.017 | 340000 | –
2 | R^101A/H^102A PAM (RH-PAM) (from UniProt P49054 30-384) (natural protein) | 424 nM and 731 nM | 0.014 | 33000 | –
3 | K^98A/K^111A PAM (KK-PAM) (from UniProt P49054 30-384) (natural protein) | 38 nM and 44 nM | 0.0095 | 250000 | –
4 | wt-PAM: Pg-binding group A streptococcal M-like protein, GAS strain NS13, full-length wild type (VEKLTADAELQRLKNERHEEAELERLKSEY) | – | – | – | increase in SK-mediated Pg activation rate ([2]; 20 nM PAM, Pg 80 nM, equimolar SK, 10 mM HEPES/100 mM NaCl, pH 7.4): 3.6 fold; enhancement in Pg conversion rate by SK ([2]; 500 nM PAM, Cl^− buffer (data not shown)): 220 fold; apparent molecular weight (Mw,app), self-association [3]: 71600
5 | Wt-PAM (Pg-binding group A streptococcal M-like protein, GAS strain NS13) (from UniProt P49054 30-384) (natural protein) | 23 nM and 33 nM | 0.0079 | 340000 | –
6 | NCCCCCC(=O)O [6-AHA, 6-aminohexanoic acid] | – | – | – | rate enhancement of uPA-catalyzed Pm generation ([4]; Cl^− buffer (data not shown)): 2.2 fold; rate enhancement of uPA-catalyzed Pm generation ([4]; acetate buffer (data not shown)): 1.1 fold; decrease in sedimentation coefficient (S°20,w) of Pg [5]: approximately 1 unit; increase in Pg conversion by uPA [6]: 1.2 fold

— paper PMC2846993 (Biochimica et biophysica acta, 2010)
